Arrestin-AP2 inh: human beta-arrestin and AP2 interaction inhibition; FITC-arrestin peptide / GST-AP2 beads, flow cytometry; AP2 beta2 appendage carries R879A mutation; inhibition, % at 10 µM; 340,000 tested, 0.31% active;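 active means inhibition above a set limit, near 3 SD of compounds lacking own fluorescence, cut at about 54% in these data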;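 further: plate controls were DMSO wells for no effect and 5 µM unlabelled arrestin peptide for full effect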
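System: GST-AP2 R879A bound to glutathione beads, E. coli-expressed. Also added: 50 nM FITC-arrestin peptide. Schedule: compound with beads 12 min RT, then probe 1 h RT. Signal: bead flow cytometry, FITC channel. Read-out basis: percent response.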
H9c2 protect: modulators protecting cardiomyocytes from myocardial damage; protection from H2O2 cell death, % at 20 µM; 360,000 tested, 0.63% active; H9c2 cardiomyocytes, H2O2 injury protection, ATPLite, 2 h; AID 588492;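 active means compounds giving at least 50% protection of heart cells from peroxide-induced death in the single-dose screen, raw or plate-pattern-corrected value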;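 further: 0% = DMSO wells with peroxide and 100% = DMSO wells without peroxide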
iPSC survival up: increases survival of single human iPS cells. hiPSC single-cell survival, ATPlite luminescence; 100% = ROCK inhibitor wells, 0% = DMSO. survival enhancement, % at 20 µM. 360,000 tested, 0.044% active. AID 602274; in the data active means survival enhancement above about 18%;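 further: cells exposed to compounds for 16 hours before the ATP read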
FAS TE block: FAS thioesterase (human) inhibition; recombinant FAS-TE, OMFH fluorogenic substrate, fluorescence endpoint; 360,000 tested, 0.67% active; inhibition, % at 15 µM; P49327;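 active means compounds whose normalised, plate-corrected inhibition of enzyme fluorescence in the single-dose primary screen is 50% or more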;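 further: 0% = DMSO with enzyme and 100% = substrate without enzyme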
NR3A LBD binder: NR3A (human) ligand-binding domain modulation. 340,000 tested, 2.5% active. AID 1259313. Tm shift relative to glycine control, % at 25 µM. NR3A LBD differential scanning fluorimetry, Tm shift; 0% = protein alone, 100% = glycine-bound protein;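 active means melting temperature shift of at least 10% of the positive control shift, at one fixed dose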
SENP1 FRET inh: inhibitors of human SENP1 SUMO protease catalytic domain. inhibition, % at 10 µM. recombinant SENP1 catalytic domain, CyPet-SUMO1-YPet FRET cleavage. 360,000 tested, 0.21% active;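 active means inhibition at least 30% at 10 µM, raw YFP signal under a set limit, fluorescence ratio 0.5 to 1.5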;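 further: 0% = enzyme with DMSO and 100% = no enzyme wells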
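System: Recombinant human SENP1 catalytic domain, His6-tagged | Incubation: Enzyme reaction for 50 min at room temperature, dark | Medium: Tris pH 8 with BME, BSA, NP40 and catalase | Also added: 25 nM SUMO1 FRET substrate | Compound: 10 µM single point, 0.5% DMSO | Measured by: FRET fluorescence in CFP and YFP emission channels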
Arr AP2 CP1: inhibitors of human beta-arrestin and AP2 interaction; shares compounds with Arrestin-AP2 inh; GST-AP2 beads, FITC arrestin peptide binding, flow cytometry; GST-fused beta2-adaptin appendage, R879A mutant; inhibition, % at 10 µM; 1,300 tested, 2% active;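 active means inhibition above a set limit, roughly 3 SD of non-fluorescent compound noise, cut at about 38% in these data; inactive means inhibition at or below that limit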;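 further: loss of bead fluorescence from 50 nM FITC arrestin peptide bound to appendage; 0% = negative control wells and 100% = excess unlabelled arrestin peptide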
Target sequence (P63010 whole entry, looked up, the tested form may be a part, one chain of several): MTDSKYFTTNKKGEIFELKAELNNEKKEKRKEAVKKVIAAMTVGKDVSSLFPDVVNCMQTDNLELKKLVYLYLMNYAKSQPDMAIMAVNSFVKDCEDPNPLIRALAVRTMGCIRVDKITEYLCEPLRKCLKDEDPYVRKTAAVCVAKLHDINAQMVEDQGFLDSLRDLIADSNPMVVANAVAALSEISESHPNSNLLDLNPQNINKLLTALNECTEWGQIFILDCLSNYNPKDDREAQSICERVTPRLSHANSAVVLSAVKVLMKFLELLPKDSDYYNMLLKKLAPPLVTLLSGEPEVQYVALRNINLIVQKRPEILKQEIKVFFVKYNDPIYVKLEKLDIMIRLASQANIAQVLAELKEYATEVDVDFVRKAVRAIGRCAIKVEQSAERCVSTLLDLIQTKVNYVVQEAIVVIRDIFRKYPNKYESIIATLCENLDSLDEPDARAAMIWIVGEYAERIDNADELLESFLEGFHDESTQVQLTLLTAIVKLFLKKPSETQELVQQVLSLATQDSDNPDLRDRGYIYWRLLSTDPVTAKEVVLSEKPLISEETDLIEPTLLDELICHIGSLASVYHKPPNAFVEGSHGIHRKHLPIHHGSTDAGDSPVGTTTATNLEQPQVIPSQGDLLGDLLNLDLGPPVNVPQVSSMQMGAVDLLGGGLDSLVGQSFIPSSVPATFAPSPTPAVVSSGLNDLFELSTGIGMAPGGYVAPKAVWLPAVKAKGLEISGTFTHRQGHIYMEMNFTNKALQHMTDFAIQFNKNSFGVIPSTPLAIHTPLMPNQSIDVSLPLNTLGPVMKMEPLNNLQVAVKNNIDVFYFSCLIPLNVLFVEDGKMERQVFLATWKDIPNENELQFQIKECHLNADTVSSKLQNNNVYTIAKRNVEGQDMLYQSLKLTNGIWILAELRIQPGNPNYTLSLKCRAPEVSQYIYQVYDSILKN
GST-FITC bead: GST-GSH bead binding interference, counter-screen; shares compounds with Arrestin-AP2 inh; GST-fluorescein binding to GSH beads, fluorescence; inhibition, % at 10 µM; 1,300 tested, 2% active; AID 588338;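 active means inhibition above 50%, about 3 SD of the inhibition seen with non-fluorescent compounds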;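 further: fluorescein maleimide labelled GST captured on 4 micron glutathione beads; higher means more loss of bead fluorescence from quenching or blocked binding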
* marks the source's active call; other numbers are inactive results; · = not tested or not shown. The list is not random: actives were taken first. Their share in the collection is about 4%.

SMILES | Arrestin-AP2 inh | H9c2 protect | iPSC survival up | FAS TE block | NR3A LBD binder | SENP1 FRET inh | Arr AP2 CP1 | GST-FITC bead
O=C(Nc1ccc(F)cc1)C(c1cccc(F)c1)N1CCN(C(=O)c2ccco2)CC1 (centres undefined) | · | · | · | · | · | 2 | · | ·
CN(Cc1ccc(Cl)c(Cl)c1)C(c1cc2ccccc2o1)c1nnnn1C(C)(C)C (centres undefined) | · | · | 1 | 25 | · | 2 | · | ·
Cc1ccc2cc(CN(CCN3CCCC3)C(=O)Nc3ccc(F)cc3)c(=O)[nH]c2c1C | 4 | 8 | -4 | -5 | 0 | -5 | · | ·
O=C(Nc1ccnn1C1CCN(C(=O)c2cccnc2)CC1)c1cccc(F)c1 | · | -1 | -1 | -11 | · | 3 | · | ·
CCOc1ccc(OCCCC(=O)N2CCN(S(=O)(=O)c3ccccc3C#N)CC2)cc1 | 57* | -2 | 0 | 19 | 0 | 0 | -14 | 0
N#Cc1ccc(NC(=O)CSc2nc3[nH]c(=O)cc(O)c3s2)cc1 | 24 | 0 | 0 | -4 | -2 | -8 | · | ·
O=C1C(=Cc2ccco2)C(=O)c2ccccc21 | -3 | 13 | 1 | -7 | 3 | 8 | · | ·
Cc1ccccc1CN1C(=O)CN(S(C)(=O)=O)CC1(C)C(=O)NC(C)C (centres undefined) | · | · | · | · | · | -7 | · | ·
CCOc1ccc(C(CC(=O)O)NC(=O)c2sc3ccccc3c2Cl)cc1 (centres undefined) | 104* | 1 | 2 | 3 | 3 | 1 | -4 | -4
COc1cc(C(=O)OCC(=O)c2c(N)n(C)c(=O)n(C)c2=O)ccc1OCCC(C)C | 55* | 1 | 1 | -1 | -3 | -7 | 6 | -4
Cc1cccc(C)c1NC(=O)C1(C)CSCC(=O)N1CCCn1ccnc1 (centres undefined) | · | · | · | · | · | 3 | · | ·
COc1ccccc1-c1cc(-c2ccc(O)cc2)nc(N)c1C#N | 4 | -4 | 0 | 9 | -9 | -31 | · | ·
COc1cccc(NC(=O)COc2coc(CN3CCc4ccccc4C3)cc2=O)c1 | 59* | -5 | 0 | -2 | 0 | -5 | 20 | -1
Nc1ccc(S(=O)(=O)NC2(C(F)(F)F)NC(=O)N(c3ccc(F)cc3)C2=O)cc1 (centres undefined) | 0 | 0 | 0 | -4 | -3 | 0 | · | ·
CSc1nc2ccc(NS(=O)(=O)c3ccc(CNC(C)=O)cc3)cc2s1 | -1 | -12 | 0 | -3 | 5 | -2 | · | ·
CCCCn1nnnc1C(c1ccccc1)N1CCN(c2cccc(C)c2C)CC1 (centres undefined) | · | · | 0 | 18 | · | -2 | · | ·
CCc1nc2c(OCc3cccc(OC)c3)cccn2c1N(C)C(=O)c1ccc(OC)cc1 | · | 14 | -1 | -1 | · | -3 | · | ·
O=C(CSc1nc2ccccc2c(=O)n1-c1ccccc1)NCc1ccco1 | -5 | 10 | -2 | -9 | -5 | -1 | · | ·
CCCCOC(=O)CCCN1C(=O)/C(=C2\SC(=S)N(CCCC(=O)OCCCC)C2=O)SC1=S | 67* | 8 | 0 | 18 | 1 | 1 | 10 | 4
OC1c2c(F)cccc2N=C2CCCCN21 (centres undefined) | · | 7 | 1 | -5 | · | -4 | · | ·
OCCc1ccc(NCCc2cccs2)cc1 | · | -1 | 0 | -11 | · | 5 | · | ·
Cc1no[n+]([O-])c1COc1cccc(/C=C2\N=C(c3ccccc3)OC2=O)c1 | 68* | 11 | 1 | 23 | -4 | 2 | 4 | -7
O=C(N/N=C/c1ccco1)c1cc(-c2ccc3ccccc3c2)n[nH]1 | 56* | -34 | -1 | 20 | -9 | 1 | 5 | -11
CCOc1ccc2nc(NC(=O)CS(=O)(=O)c3ccccc3)sc2c1 | 81* | 8 | 2 | 1 | -5 | -2 | 4 | -2
Cc1ccc(NC(=O)CN(C)C(=O)C2CCC2)cc1 | -8 | 1 | 0 | -5 | 0 | -1 | · | ·
SMILES | Arrestin-AP2 inh | H9c2 protect | iPSC survival up | FAS TE block | NR3A LBD binder | SENP1 FRET inh | Arr AP2 CP1 | GST-FITC bead
CC(=O)Nc1cc(-c2cccc(N)c2)cn2c(-c3ccccc3)cnc12 | · | -2 | 3 | 9 | · | -1 | · | ·
CC(=O)c1ccc(OC2(C)CCN(CCOc3ccc(C)cc3)C2)cc1 (centres undefined) | · | -1 | 0 | 1 | · | 1 | · | ·
COCc1ccc(CN2CCC(C(=O)Nc3cccc(-c4cccc(Cl)c4)c3)CC2)o1 | 57* | -9 | 0 | 19 | -1 | -2 | 9 | 0
O=C(Nc1ccccc1Cl)c1cc(S(=O)(=O)N2CCCCC2)ccc1N1CCOCC1 | 8 | -2 | 1 | 22 | 2 | 1 | · | ·
COc1ccc(OC)c(/C=N/NC(=O)CCCC(=O)Nc2cccc(Br)c2)c1 | 9 | -6 | 1 | 6 | -7 | 3 | · | ·
O=C(C[C@H]1C(=O)N(c2ccccc2)C[C@@H]1Cc1ccccc1)Nc1ccccc1 | · | 7 | 2 | -3 | · | 1 | · | ·
CCOC(=O)c1c(C)[nH]c(C(=O)COC(=O)CCNS(=O)(=O)c2ccc(NC(C)=O)cc2)c1C | -12 | -6 | -2 | -3 | 0 | 1 | · | ·
CCOC(=O)[C@H]1[C@H]2COc3ccc(Br)cc3[C@@H]2N2C(=O)c3ccc(F)cc3NC(=O)[C@@]12C | 1 | 9 | -2 | 20 | -3 | -1 | · | ·
CN1CCN(S(=O)(=O)c2cc([N+](=O)[O-])ccc2N/N=C/c2ccc(Cl)cc2)CC1 | 98* | -1 | 0 | -1 | 2 | -26 | 2 | -3
CNc1ncnc2c1ncn2[C@H]1CN(Cc2ccc(OC)cc2)C[C@@H](CO)O1 | · | 0 | 1 | -3 | · | 0 | · | ·
CCC(=O)N1CCC1(C)C(=O)Nc1cccc2cccnc12 (centres undefined) | · | -1 | 2 | -4 | · | 1 | · | ·
Cc1cc(C)c(NC(=O)CSc2nnc(SCC(=O)Nc3c(C)cc(C)cc3C)n2N)c(C)c1 | 91* | 6 | -2 | -5 | -4 | 0 | -8 | -9
CCOC(=O)C1=C(COC(=O)COc2ccc(OCC)cc2)NC(=O)NC1C (centres undefined) | 16 | 2 | 0 | -7 | -1 | 2 | -8 | -7
CCn1ncc(Br)c1C(=O)NC1CCCCCCC1 | 60* | 2 | 1 | -3 | 1 | 1 | -3 | -8
Cc1ccccc1CN1C(=O)c2ccccc2C1c1nnnn1-c1ccc2c(c1)OCCO2 (centres undefined) | · | · | 0 | 3 | · | 0 | · | ·
CCCCCCn1cc(CN2CC(N3CCN(C4CCN(C)CC4)CC3)CS2(=O)=O)nn1 (centres undefined) | · | · | 0 | -11 | · | 1 | · | ·

From PubChem
